Three compounds from ChEMBL document CHEMBL1150238, “Podophyllotoxin directly binds a hinge domain in E2 of HPV and inhibits an E2/E7 interaction in vitro” (Bioorg Med Chem, 2008) can be followed below.

The target in test [1] is T1, Regulatory protein E2 (Human papillomavirus type 1a) (UniProt P03118).
T1 sequence (whole entry): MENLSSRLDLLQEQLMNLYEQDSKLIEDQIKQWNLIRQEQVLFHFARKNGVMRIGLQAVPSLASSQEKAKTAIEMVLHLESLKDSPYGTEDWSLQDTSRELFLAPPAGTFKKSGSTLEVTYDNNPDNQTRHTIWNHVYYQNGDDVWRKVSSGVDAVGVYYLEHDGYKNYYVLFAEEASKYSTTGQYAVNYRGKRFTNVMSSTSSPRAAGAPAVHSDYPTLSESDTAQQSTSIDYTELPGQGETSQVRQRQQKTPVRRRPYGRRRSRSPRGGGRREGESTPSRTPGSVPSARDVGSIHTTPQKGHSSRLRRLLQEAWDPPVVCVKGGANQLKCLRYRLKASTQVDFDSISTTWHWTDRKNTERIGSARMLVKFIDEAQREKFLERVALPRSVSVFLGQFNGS
Description: Inhibition of HPV1a E2-E7 protein interaction at 250 uM assessed as rate of E2 binding to E7 protein by surface plasmon resonance method. On the set-up: scale not given: the % may be the effect or the level left. In a few lines: (§1)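 SPR competition format: E2 protein at 0.1 µM was mixed with PT in 5% DMSO and injected at 30 µL/min, 25 °C. Bound E2 amount was compared at 115 s after injection. Buffer alone and PT without E2 served as sensorgram controls.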
A general note: In SPR one partner is held on a chip, and binding of the other changes the refractive index at the surface.

The target in test [2] is T2, Regulatory protein E2 (Human papillomavirus type 1a, UniProt P03118).
T2 sequence (P03118 whole entry): T1 sequence (whole entry)
Description: Binding affinity to HPV1a recombinant E2 protein by surface plasmon resonance method. In a few lines:
(§2)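 E2 proteins (full-length and HPV 1a domain constructs, FLAG-tagged) expressed in E. coli with 1 mM IPTG induction for 3 h and purified by FPLC. Proteins amine-coupled to sensor chip (EDC/NHS activation, 10 mM acetate pH 4.0–6.0, ethanolamine block). PT flowed at various concentrations in PBS pH 7.4, 0.005% Tween20, 5% glycerol, 5% DMSO, 20–30 µL/min, 25 °C. Reference flow cell subtracted, KD derived; replicates over two times.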

Test [3] can be described thus: Cytotoxicity against mouse L210 cells after 48 hrs. The class given is functional, cell-based. Particulars: L210, 48 h. Put shortly:
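Cells seeded at 1.0 × 10⁴ per 100 µL and preincubated 24 h at 37 °C, 5% CO2. They were then exposed to graded compound concentrations for 48 h. WST-8 reagent added for 4 h, and absorbance read at 450 nm.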

Test [4] concerns the target T2, Regulatory protein E2. Put plainly: Binding affinity to HPV1a recombinant E2 protein DNA binding domain by surface plasmon resonance assay. In a few lines:
as §2

The target in test [5] is T2, Regulatory protein E2. Description: Binding affinity to HPV1a recombinant E2 protein activator domain by surface plasmon resonance assay. Put shortly:
as §2

Test [6] addresses T1, Regulatory protein E2 (Human papillomavirus type 1a). Description: Inhibition of HPV1a E2-E7 protein interaction at 500 uM assessed as rate of E2 binding to E7 protein by surface plasmon resonance method. The arrangement: scale not given: the % may be the effect or the level left. In a few lines:
as §1

Test [7] addresses T3, Regulatory protein E2 (human papillomavirus 11, UniProt P04015).
T3 sequence (P04015 whole entry): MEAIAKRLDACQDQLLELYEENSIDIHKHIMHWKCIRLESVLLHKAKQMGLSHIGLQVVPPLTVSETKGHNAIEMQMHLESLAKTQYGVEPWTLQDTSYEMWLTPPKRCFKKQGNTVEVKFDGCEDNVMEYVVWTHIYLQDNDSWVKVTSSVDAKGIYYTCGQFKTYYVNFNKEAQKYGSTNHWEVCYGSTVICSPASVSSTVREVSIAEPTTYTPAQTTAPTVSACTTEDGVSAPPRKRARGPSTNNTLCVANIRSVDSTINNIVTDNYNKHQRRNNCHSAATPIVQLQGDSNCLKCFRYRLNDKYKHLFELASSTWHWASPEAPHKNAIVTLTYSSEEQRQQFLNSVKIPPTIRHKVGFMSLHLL
Put plainly: Binding affinity to HPV11 recombinant E2 protein by surface plasmon resonance method. In a few lines:
as §2

Test [8] addresses T2, Regulatory protein E2. Description: Binding affinity to HPV1a recombinant E2 protein hinge domain by surface plasmon resonance assay. In a few lines: as §2
The target of test [9] is T4, Regulatory protein E2 (Human papillomavirus 16, UniProt P03120).
T4 sequence (P03120 whole entry): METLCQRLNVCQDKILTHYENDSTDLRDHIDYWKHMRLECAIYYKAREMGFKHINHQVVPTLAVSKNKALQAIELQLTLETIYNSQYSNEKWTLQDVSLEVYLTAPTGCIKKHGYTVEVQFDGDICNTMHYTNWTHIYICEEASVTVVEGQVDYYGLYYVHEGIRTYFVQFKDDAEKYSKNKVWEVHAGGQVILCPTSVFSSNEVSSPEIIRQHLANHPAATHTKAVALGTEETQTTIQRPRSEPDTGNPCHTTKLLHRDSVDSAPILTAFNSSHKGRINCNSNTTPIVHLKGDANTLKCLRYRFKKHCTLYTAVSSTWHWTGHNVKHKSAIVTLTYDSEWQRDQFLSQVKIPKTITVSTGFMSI
Put plainly: Binding affinity to HPV16 recombinant E2 protein by surface plasmon resonance method. Put shortly:
as §2

The target of test [10] is T1, Regulatory protein E2 (Human papillomavirus type 1a). Description: Inhibition of HPV1a recombinant E2 protein-DNA interaction by electron mobility shift assay.

The source made the active and inactive calls. The rule behind the calls is not given here.

Consider `COc1cc([C@@H]2c3cc4c(cc3[C@@H](O[C@@H]3O[C@@H]5CO[C@@H](C)O[C@H]5[C@H](O)[C@H]3O)[C@H]3COC(=O)[C@H]23)OCO4)cc(OC)c1O` [ETOPOSIDE], for which, in [1], the Activity is 82%. In addition, on Regulatory protein E2 [2], the Kd – broadly, the constant that tells how readily two partners part at equilibrium – is 210 µM.

As for `COc1cc([C@@H]2c3cc4c(cc3[C@H](OC(=O)CCCCCNC(=O)CCCC[C@@H]3SC[C@@H]5NC(=O)N[C@@H]53)[C@H]3COC(=O)[C@H]23)OCO4)cc(OC)c1OC`, half-maximal inhibition in test [3] (IC50) required 0.4 µM.

For the compound `COc1cc([C@@H]2c3cc4c(cc3[C@H](O)[C@H]3COC(=O)[C@H]23)OCO4)cc(OC)c1OC` [PODOFILOX], the Kd on Regulatory protein E2 [4] was more than 400 µM; at Regulatory protein E2 [5] it was more than 400 µM; at Regulatory protein E2 [7] it was 20.1 µM; at Regulatory protein E2 [2], 24.1 µM; on Regulatory protein E2 [8], 1.05 µM; on Regulatory protein E2 [9] it was 70.5 µM. In addition, the Activity stood at 49.1% in test [6] and 60.6% in test [1]. In [3], the IC50 (in general, the midpoint of a concentration-inhibition curve) was 0.007 µM. The result in [10] was inactive.
